According to ChEMBL document CHEMBL5331127, “Discovery of ARD-2051 as a Potent and Orally Efficacious Proteolysis Targeting Chimera (PROTAC) Degrader of Androgen Receptor for the Treatment of Advanced Prostate Cancer” (J Med Chem, 2023):
pIC50: −log10 of the molar value.

Key:
[1] = target: T1, Androgen receptor (Homo sapiens) (UniProt P10275); assay: Induction of androgen receptor degradation in human VCaP cells at 1 uM after 24 hrs by Western blotting analysis relative to control; assay type: cell-based
T1 sequence (whole entry): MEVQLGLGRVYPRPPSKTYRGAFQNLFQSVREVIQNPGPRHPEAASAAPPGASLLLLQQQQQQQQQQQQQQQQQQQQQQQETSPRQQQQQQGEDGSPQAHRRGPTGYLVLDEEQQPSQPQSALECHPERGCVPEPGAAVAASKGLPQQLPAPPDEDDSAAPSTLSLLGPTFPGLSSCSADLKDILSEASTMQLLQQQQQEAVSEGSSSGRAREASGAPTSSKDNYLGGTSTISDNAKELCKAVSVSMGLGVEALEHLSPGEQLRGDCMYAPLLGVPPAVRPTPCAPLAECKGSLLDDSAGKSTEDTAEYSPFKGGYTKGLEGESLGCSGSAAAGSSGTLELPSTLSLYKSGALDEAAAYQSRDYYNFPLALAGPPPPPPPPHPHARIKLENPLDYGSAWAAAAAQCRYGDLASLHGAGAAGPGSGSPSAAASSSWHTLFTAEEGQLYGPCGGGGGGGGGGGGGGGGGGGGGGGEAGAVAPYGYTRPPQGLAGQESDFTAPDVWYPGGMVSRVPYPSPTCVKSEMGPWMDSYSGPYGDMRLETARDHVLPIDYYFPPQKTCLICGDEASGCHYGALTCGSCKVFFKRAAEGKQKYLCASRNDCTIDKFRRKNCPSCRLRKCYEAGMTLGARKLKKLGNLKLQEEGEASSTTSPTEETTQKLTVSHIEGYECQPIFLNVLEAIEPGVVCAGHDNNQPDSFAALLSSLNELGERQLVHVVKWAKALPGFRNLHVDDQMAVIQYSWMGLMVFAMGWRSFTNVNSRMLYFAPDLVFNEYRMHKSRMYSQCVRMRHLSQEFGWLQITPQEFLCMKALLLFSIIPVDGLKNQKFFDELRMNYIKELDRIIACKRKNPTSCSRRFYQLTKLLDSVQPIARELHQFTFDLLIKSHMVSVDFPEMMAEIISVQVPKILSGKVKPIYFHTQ
Outline: (§1)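 VCaP cells treated for 24 h at 10, 100 or 1000 nM. AR protein measured by Western blotting.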

[2] = Drug concentration in ICR mouse plasma at 10 mg/kg, po measured after 6 hrs; assay type: ADME, organism-based
Outline: (§2)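 Mice given a single 10 mg/kg dose by oral gavage, 3 mice per time point. Plasma drug levels measured at 1, 3, 6 and 24 h; mean ± SD reported.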

[3] = target: T1, Androgen receptor (Homo sapiens); assay: Induction of androgen receptor degradation in human VCaP cells at 0.01 uM after 24 hrs by Western blotting analysis relative to control; assay type: cell-based; outline: as §1
[4] = Drug concentration in ICR mouse plasma at 10 mg/kg, po measured after 3 hrs; assay type: ADME, organism-based; outline: as §2
[5] = Drug concentration in ICR mouse plasma at 10 mg/kg, po measured after 1 hr; assay type: ADME, organism-based; outline: as §2
[6] = target: T1, Androgen receptor (Homo sapiens); assay: Induction of androgen receptor degradation in human VCaP cells at 0.1 uM after 24 hrs by Western blotting analysis relative to control; assay type: cell-based; outline: as §1
[7] = Drug concentration in ICR mouse plasma at 10 mg/kg, po measured after 24 hrs; assay type: ADME, organism-based; outline: as §2
LNCaP = assay: Growth inhibition in human LNCaP cells incubated for 4 days by WST-8 assay relative to control; assay type: functional; details: time 4 day
Outline: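 LNCaP cells grown in RPMI 1640 with 10% FBS, treated for 4 days. Viability read by WST-8 assay.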

VCaP = assay: Growth inhibition in human VCaP cells incubated for 4 days by WST-8 assay relative to control; assay type: functional; details: time 4 day
Outline: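 VCaP prostate cancer cells (ATCC) were maintained in DMEM with Glutamax plus 10% fetal bovine serum at 37 °C, humidified 5% CO2. They were exposed to compound for 4 days, and viability was then read by WST-8 colorimetric assay following the kit instructions.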

Androgen receptor = target: T2, Androgen receptor (Homo sapiens, UniProt P10275); assay: Displacement of Fluormone AL Green from androgen receptor LBD (unknown origin) incubated for 4 hrs by fluorescence polarization assay
T2 sequence (P10275 whole entry): T1 sequence (whole entry)

[8] = target: T1, Androgen receptor (Homo sapiens); assay: Displacement of Fluormone AL Green from androgen receptor LBD (unknown origin) at 1 uM incubated for 4 hrs by fluorescence polarization assay relative to control

In the case of `C[C@H]1CC2(CCN(c3ccc(C(=O)N4CCN(C5CN(c6ccc7c(c6)C(=O)N(C6CCC(=O)NC6=O)C7=O)C5)CC4)cc3)CC2)CN1c1ccc(C#N)c(F)c1` (stereo partly specified), the Activity [1] was over 95%, the concentration at 6 h [2] was 91 ng/mL and the Activity [3] was over 90%. For the same molecule, the concentration at 3 h [4] was 146 ng/mL, the concentration at 1 h [5] was 134 ng/mL and the Activity [6] was over 95%.
Molecule `N#Cc1ccc(O[C@H]2CC[C@H](NC(=O)c3ccc(N4CCC(CN5CCN(c6cc7c(cc6F)C(=O)N(C6CCC(=O)NC6=O)C7=O)CC5)CC4)nn3)CC2)cc1Cl` (stereo partly specified) [BAVDEGALUTAMIDE] has a concentration at 6 h [2] of 110 ng/mL, a concentration at 24 h [7] of 70 ng/mL and a concentration at 3 h [4] of 124 ng/mL. The concentration at 1 h [5] was 55 ng/mL, the Imax (LNCaP) was 90% and the Imax (VCaP) was 88%.
For `CN1CCN(c2ccc(C(=O)N3CCC4(CC3)CCN(c3ccc(C#N)c(Cl)c3)C4)cc2)CC1`, the pIC50 (Androgen receptor) was 6.10.
For `C[C@H]1CC2(CCN(c3ccc(C(=O)N4CCN(C5CN(c6ccc7c(c6)C(=O)N(C6CCC(=O)NC6=O)C7=O)C5)CC4)cc3)CC2)CN1c1cnc(C#N)c(C(F)(F)F)c1` (stereo partly specified), the Activity [1] was over 95%, the concentration at 6 h [2] was 451 ng/mL and the Activity [3] was over 90%. It also gave a concentration at 3 h [4] of 678 ng/mL, a concentration at 1 h [5] of 571 ng/mL and an Activity [6] of over 95%.
Molecule `C[C@H]1CC2(CCN(c3ccc(C(=O)N4CCN(C5CCN(c6ccc7c(c6)C(=O)N(C6CCC(=O)NC6=O)C7=O)CC5)CC4)cc3)CC2)CN1c1ccc(C#N)c(Cl)c1` (stereo partly specified) has an Activity [1] of over 95%, a concentration at 6 h [2] of 104 ng/mL and an Activity [3] of over 90%. For the same molecule, the concentration at 3 h [4] was 208 ng/mL, the concentration at 1 h [5] was 238 ng/mL and the Activity [6] was over 95%.
Work on `C[C@H]1CC2(CCN(c3ccc(C(=O)N4CCN(C5CN(c6ccc7c(c6)C(=O)N(C6CCC(=O)NC6=O)C7=O)C5)CC4)cc3)CC2)CN1c1ccc(C#N)c(C(F)(F)F)c1` (stereo partly specified) yielded an Activity [1] of over 95%, a concentration at 6 h [2] of 29 ng/mL and an Activity [3] of over 90%. The concentration at 3 h [4] was 56 ng/mL, the concentration at 1 h [5] was 31 ng/mL and the Activity [6] was over 95%.
With `N#Cc1ccc(N2CCC3(CCN(C(=O)c4ccccc4)CC3)C2)cc1Cl` the pIC50 (Androgen receptor) was 5.77.
`N#Cc1ccc(N2CCC3(CCN(c4ccc(C(=O)N5CCN(CC6CN(c7ccc8c(c7)C(=O)N(C7CCC(=O)NC7=O)C8=O)C6)CC5)cc4)CC3)C2)cc1Cl` (stereo unspecified) showed an Activity [1] of 85%, an Activity [3] of 30% and an Activity [6] of 81%.
`N#Cc1ccc(N2CCC3(CCN(c4ccc(C(=O)N5CCCN(C6CN(c7ccc8c(c7)C(=O)N(C7CCC(=O)NC7=O)C8=O)C6)CC5)cc4)CC3)C2)cc1Cl` (stereo unspecified) gave an Activity [1] of 87%, an Activity [3] of 39% and an Activity [6] of 70%.
`N#Cc1ccc(N2CCC3(CCN(c4ccc(C(=O)N5CC6CC(C5)CN(C5CCN(c7ccc8c(c7)C(=O)N(C7CCC(=O)NC7=O)C8=O)CC5)C6)cc4)CC3)C2)cc1Cl` (stereo unspecified) showed an Activity [1] of 90%, an Activity [3] of 23% and an Activity [6] of 80%.
`C[C@H]1CC2(CCN(c3ccc(C(=O)N4CCC(C5CN(c6ccc7c(c6)C(=O)N(C6CCC(=O)NC6=O)C7=O)C5)CC4)cc3)CC2)CN1c1ccc(C#N)c(Cl)c1` (stereo partly specified) gave an Activity [1] of 92%, an Activity [3] of 12% and an Activity [6] of 64%.
`C[C@H]1CC2(CCN(c3ccc(C(=O)N4C[C@@H]5C[C@H]4CN5C4CN(c5ccc6c(c5)C(=O)N(C5CCC(=O)NC5=O)C6=O)C4)cc3)CC2)CN1c1ccc(C#N)c(Cl)c1` (stereo partly specified) gave an Activity [1] of over 95%, an Activity [3] of over 90% and an Activity [6] of over 95%.
`CN1CCN(C(=O)c2ccc(N3CCC4(CC3)CCN(c3ccc(C#N)c(Cl)c3)C4)cc2)CC1` showed a pIC50 (Androgen receptor) of 7.11.
`C[C@H]1N(c2ccc(C#N)c(Cl)c2)CCC12CCN(c1ccc(C(=O)N3CCN(C4CN(c5ccc6c(c5)C(=O)N(C5CCC(=O)NC5=O)C6=O)C4)CC3)cc1)CC2` (stereo partly specified) gave an Activity [1] of 91%, an Activity [3] of 46% and an Activity [6] of 68%.
`N#Cc1ccc(N2CCC3(CCN(c4ccc(C(=O)N5CCN(C6CN(c7ccc8c(c7)C(=O)N(C7CCC(=O)NC7=O)C8=O)C6)CC5)cc4)CC3)C2)cc1Cl` (stereo unspecified) gave an Activity [1] of over 95%, an Activity [3] of 78% and an Activity [6] of over 95%.
Molecule `N#Cc1ccc(N2CCC3(CCN(c4ccc(C(=O)N5CC6(C5)CN(C5CCN(c7ccc8c(c7)C(=O)N(C7CCC(=O)NC7=O)C8=O)CC5)C6)cc4)CC3)C2)cc1Cl` (stereo unspecified) has an Activity [1] of 73%, an Activity [3] of under 5% and an Activity [6] of 46%.
In the case of `N#Cc1ccc(N2CCC3(CCN(c4ccc(C(=O)N5CCN(CC6CCN(c7ccc8c(c7)C(=O)N(C7CCC(=O)NC7=O)C8=O)CC6)CC5)cc4)CC3)C2)cc1Cl` (stereo unspecified), the Activity [1] was over 95%, the Activity [3] was 24% and the Activity [6] was 80%.
Work on `N#Cc1ccc(N2CCC3(CCN(c4ccccc4)CC3)C2)cc1Cl` yielded an inhibition [8] of 30% and a pIC50 (Androgen receptor) of under 6.00.
In the case of `C[C@H]1CC2(CCN(c3ccc(C(=O)N4C[C@H]5C[C@@H]4CN5C4CN(c5ccc6c(c5)C(=O)N(C5CCC(=O)NC5=O)C6=O)C4)cc3)CC2)CN1c1ccc(C#N)c(Cl)c1` (stereo partly specified), the Activity [1] was 95%, the Activity [3] was 54% and the Activity [6] was 93%.
`N#Cc1ccc(N2CCC3(CCN(c4ccc(C(=O)N5CCCN(C6CCN(c7ccc8c(c7)C(=O)N(C7CCC(=O)NC7=O)C8=O)CC6)CCC5)cc4)CC3)C2)cc1Cl` (stereo unspecified) showed an Activity [1] of 54%, an Activity [3] of under 5% and an Activity [6] of 54%.
In the case of `N#Cc1ccc(N2CCC3(CCN(c4ccc(C(=O)N5CCN(C6CCN(c7ccc8c(c7)C(=O)N(C7CCC(=O)NC7=O)C8=O)CC6)CC5)cc4)CC3)C2)cc1Cl` (stereo unspecified), the Activity [1] was 95%, the Activity [3] was 24% and the Activity [6] was 74%.
